The results in this text go back to ChEMBL document CHEMBL1667822, “Selective antagonists of mouse trace amine-associated receptor 1 (mTAAR1): discovery of EPPTB (RO5212773)” (Bioorg Med Chem Lett, 2011).

For data set [1], the target named is T1, Trace amine-associated receptor 1 (Mus musculus, UniProt Q923Y8). As to the kind of experiment: Antagonist activity at mouse TAAR1 assessed as reversal of endogenous beta-PEA effect. It counts as functional. The method in brief: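 Mouse TAAR1 antagonist dose–response run as an in vitro cAMP functional assay. Efficacy is the reversal of the effect of the endogenous agonist β-PEA, with 100% efficacy defined as 0% min% stim. Values are averages of at least two independent experiments.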

In data set [2] the target is Trace amine-associated receptor 1 (Mus musculus) (UniProt Q923Y8). As to the kind of experiment: Antagonist activity at mouse TAAR1 assessed as residual stimulation by in vitro cAMP functional assay relative to control. The arrangement: concentration or dose not given beside the values. In a few lines: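 Mouse TAAR1 in vitro cAMP functional assay using the endogenous agonist β-PEA. The read-out is the residual β-PEA stimulation remaining at the maximum test-compound concentration. Values are averages of at least two independent experiments.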

Data set [3] concerns the target T1, Trace amine-associated receptor 1. As to the kind of experiment: Inhibition of mouse TAAR1.
Data set [4] can be described thus: Aqueous solubility of the compound. It is filed as physicochemical. The settings on record: buffer.
Data set [5] has as its target T2, Trace amine-associated receptor 1 (Homo sapiens, UniProt Q96RJ0).
T2 sequence (Q96RJ0 whole entry): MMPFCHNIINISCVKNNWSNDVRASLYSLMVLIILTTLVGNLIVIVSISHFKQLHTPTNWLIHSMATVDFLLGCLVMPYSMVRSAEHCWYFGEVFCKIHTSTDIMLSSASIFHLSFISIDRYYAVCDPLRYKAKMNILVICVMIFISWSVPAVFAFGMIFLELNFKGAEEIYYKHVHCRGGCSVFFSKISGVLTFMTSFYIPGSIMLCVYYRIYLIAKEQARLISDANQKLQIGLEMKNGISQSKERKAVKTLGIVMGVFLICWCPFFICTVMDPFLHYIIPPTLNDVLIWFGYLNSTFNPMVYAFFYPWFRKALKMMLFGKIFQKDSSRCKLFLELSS
As to the kind of experiment: Antagonist activity at human TAAR1 assessed as reversal of endogenous beta-PEA effect. It is filed as functional. In a few lines:
(§1)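 In vitro cAMP functional assay with antagonism read as reversal of the response to the endogenous agonist beta-PEA. Efficacy was scaled so that 100% equals 0% minimum stimulation. Residual beta-PEA stimulation was taken at the highest test-compound concentration. Values are means of at least two independent experiments, with duplicates typically within a twofold margin.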

For data set [6], the target named is Trace amine-associated receptor 1 (Rattus norvegicus, UniProt Q923Y9). Description: Inhibition of rat TAAR1. In a few lines: as §1
The subject of data set [7] is Liver microsomes. As to the kind of experiment: Intrinsic clearance in human liver microsomes measured per mg of protein. It counts as ADME, Microsome. The method in brief:
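In vitro incubation with human liver microsomes. Intrinsic clearance is expressed per mg microsomal protein per minute.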

The target of data set [8] is T2, Trace amine-associated receptor 1. As to the kind of experiment: Inhibition of human TAAR1. In a few lines: as §1
Data set [9] can be described thus: Intrinsic clearance in mouse liver microsomes measured per mg of protein. It counts as ADME, Microsome. In a few lines: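 Intrinsic clearance from in vitro incubation of compound with mouse liver microsomes, expressed per mg microsomal protein.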
Data set [10] is described as follows: Lipophilicity, log D of the compound. To be noted: octanol/water. It counts as physicochemical.

T1 sequence (Q923Y8 whole entry): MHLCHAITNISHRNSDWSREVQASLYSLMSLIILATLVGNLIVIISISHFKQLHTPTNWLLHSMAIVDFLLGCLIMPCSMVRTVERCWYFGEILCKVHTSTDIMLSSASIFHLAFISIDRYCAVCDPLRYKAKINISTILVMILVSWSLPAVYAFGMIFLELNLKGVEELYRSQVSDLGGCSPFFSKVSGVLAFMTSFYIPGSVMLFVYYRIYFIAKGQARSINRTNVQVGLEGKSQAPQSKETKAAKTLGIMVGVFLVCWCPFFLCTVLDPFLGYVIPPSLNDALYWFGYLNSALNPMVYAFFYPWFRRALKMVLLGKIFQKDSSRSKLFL
Sequence of Trace amine-associated receptor 1 (Mus musculus) (Q923Y8 whole entry): as above
Sequence of Trace amine-associated receptor 1 (Rattus norvegicus, UniProt Q923Y9) (Q923Y9 whole entry): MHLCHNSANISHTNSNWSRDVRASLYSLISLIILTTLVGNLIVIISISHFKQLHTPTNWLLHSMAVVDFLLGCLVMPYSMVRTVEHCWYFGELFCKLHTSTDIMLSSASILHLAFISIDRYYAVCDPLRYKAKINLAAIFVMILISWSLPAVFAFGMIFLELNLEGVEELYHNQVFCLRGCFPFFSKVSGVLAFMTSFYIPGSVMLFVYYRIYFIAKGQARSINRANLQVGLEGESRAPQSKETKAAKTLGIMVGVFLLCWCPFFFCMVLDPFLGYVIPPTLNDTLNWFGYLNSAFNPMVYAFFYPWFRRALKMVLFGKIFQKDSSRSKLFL

On to `CCNc1ccc(C(=O)Nc2cccc(OC)c2)cc1[N+](=O)[O-]`, for which the IC50 in [1] was 75 nM. Besides, the Activity in data set [2] was found to be 23%.
In turn, `COc1cccc(NC(=O)c2cccc(S(C)(=O)=O)c2)c1` displayed a Ki in data set [3] of 6000 nM.
On the same count and under the same terms, the figure for `COc1cccc(NC(=O)c2ccc(F)c(F)c2)c1` is 229 nM.
Still for that read-out and setting: then `COc1cccc(NC(=O)c2ccc(-n3cccn3)c([N+](=O)[O-])c2)c1`, with 262 nM.
Consider `COc1cccc(NC(=O)c2ccc(F)c(OC(F)(F)F)c2)c1`, for which the affinity in data set [3], expressed as Ki, was 138 nM.
In the case of `O=C(Nc1cccc(Cl)c1)c1ccc(N2CCCC2)c(C(F)(F)F)c1`, in [1], the IC50 turned out to be 245 nM. Further, the Activity in data set [2] was determined as 0%.
As to `O=C(Nc1cccc(OC(F)(F)C(F)F)c1)c1ccc(N2CCCC2)c(C(F)(F)F)c1`, in data set [1], the half-inhibitory concentration (IC50) worked out at 364 nM. Besides, the Activity in data set [2] was found to be 0%.
For `COc1cccc(NC(=O)c2ccc(NC(C)C)c([N+](=O)[O-])c2)c1` the same measures were 142 nM and 0%.
`COc1cccc(NC(=O)c2ccc(N)c([N+](=O)[O-])c2)c1` gave a Ki in data set [3] of 1920 nM.
On to `COc1cccc(NC(=O)c2ccc(S(=O)(=O)N3CC(C)CC(C)C3)c(F)c2)c1` (racemic), for which the IC50 was 6 nM in [1] and > 10000 nM in data set [5]. The Activity in data set [2] came to 28%. The solubility in data set [4] was < 1 µg/mL. For the same compound, the Ki in data set [6] is 1390 nM; in data set [3] it was 4 nM; in [8], > 20000 nM. Also, the clearance in [7] was 538 µL/min/mg; in data set [9] it was 1700 µL/min/mg.
Turning to `CCc1cccc(NC(=O)c2ccc(N3CCCC3)c(C(F)(F)F)c2)c1`, the IC50 in data set [1] came out at 470 nM. Moreover, the Activity in data set [2] is 0%.
As to `COc1cccc(NC(=O)c2ccc(N3CCC(C)CC3)c([N+](=O)[O-])c2)c1`, the values for the IC50 in data set [1] and in data set [5] were 60 nM and 3790 nM, respectively. The Activity in [2] came out at 0%. The solubility in data set [4] is < 1 µg/mL. Also, the clearance is 154 µL/min/mg in data set [7] and 396 µL/min/mg in data set [9]. In addition, in data set [8], the Ki was > 20000 nM. In addition, the logD in [10] is > 3.
Compound `COc1cccc(NC(=O)c2cnc(N3CCCC3)c(C(F)(F)F)c2)c1` returned a clearance in data set [9] of 321 µL/min/mg.
With `O=C(Nc1cccc(F)c1)c1ccc(N2CCCC2)c(C(F)(F)F)c1`, the IC50 in data set [1] worked out at 20 nM. Also, the Activity in [2] is 0%.
With `COc1cccc(NC(=O)c2cccc([N+](=O)[O-])c2)c1`, the IC50 in data set [1] is 665 nM. Besides, in data set [2], the Activity was 0%. Besides, in data set [3], the Ki amounted to 189 nM.
As for `COc1cccc(NC(=O)c2ccc(N3CCC3)c([N+](=O)[O-])c2)c1`, in [1], the IC50 is 200 nM. The Activity in data set [2] worked out at 9%.
With `CC(C)Oc1cccc(NC(=O)c2ccc(N3CCCC3)c(C(F)(F)F)c2)c1`, the IC50 in [1] was determined as 27 nM. Also, in data set [2], the Activity stood at 0%. For the same compound, in data set [3], affinity was put at a Ki of 4 nM.
Take `COc1cccc(NC(=O)c2ccc(N3CCCC3)c(C(F)(F)F)c2)c1`: the IC50 in [1] stood at 67 nM. The Activity in [2] amounted to 0%. This compound also displayed a Ki in data set [3] of 3 nM. Further, the clearance in data set [9] was determined as 341 µL/min/mg.
Consider `COc1cccc(NC(=O)c2ccc(F)c(C#N)c2)c1`, for which the Ki in data set [3] turned out to be 149 nM.
In data set [3], `COc1cccc(NC(=O)c2ccc(F)c(S(N)(=O)=O)c2)c1` yielded a Ki of 7430 nM.
Turning to `O=C(Nc1cccc(Br)c1)c1ccc(N2CCCC2)c(C(F)(F)F)c1`, in [1], the IC50 worked out at 568 nM. The Activity in data set [2] was determined as 0%.
Compound `O=C(Nc1cccc(OC(F)(F)F)c1)c1ccc(N2CCCC2)c(C(F)(F)F)c1` returned a Ki in data set [3] of 101 nM.
In the case of `CCCNc1ccc(C(=O)Nc2cccc(OC)c2)cc1[N+](=O)[O-]`, the IC50 in data set [1] came out at 13 nM. The Activity in data set [2] stood at 14%.
For `COc1cccc(NC(=O)c2ccc(Br)c([N+](=O)[O-])c2)c1` the same measures were 43 nM and 0%.
As to `Cc1cccc(NC(=O)c2ccc(N3CCCC3)c(C(F)(F)F)c2)c1`, the IC50 in [1] was 70 nM. Further, the Activity in data set [2] came out at 0%.
As for `COc1cccc(NC(=O)c2ccc(F)c(C(C)=O)c2)c1`, the Ki in data set [3] is 139 nM.
As for `O=C(Nc1cccc(OC(F)F)c1)c1ccc(N2CCCC2)c(C(F)(F)F)c1`, the IC50 in data set [1] was found to be 187 nM. In addition, the Activity in data set [2] turned out to be 0%.
As for `CC(=O)c1cccc(NC(=O)c2ccc(N3CCCC3)c(C(F)(F)F)c2)c1`, in data set [1], the IC50 was determined as 120 nM. Also, the Activity in data set [2] was determined as 0%.
With `COc1cccc(NC(=O)c2ccc(N3CCCCC3)c([N+](=O)[O-])c2)c1`, the IC50 in data set [1] turned out to be 19 nM. Further, the Activity in [2] stood at 0%.
As for `COc1cccc(NC(=O)c2ccc(F)c(C)c2)c1`, the affinity in [3], expressed as Ki, was 1580 nM.
Compound `COc1cccc(NC(=O)c2cnc(N3CCC(C)CC3)c(C(F)(F)F)c2)c1` gave a clearance in data set [9] of 107 µL/min/mg. For the same compound, the log distribution coefficient (logD) in [10] was > 4.
As to `COc1cccc(NC(=O)c2ccc(Cl)c([N+](=O)[O-])c2)c1`, the IC50 in data set [1] came to 12 nM. Moreover, in data set [2], the Activity came out at 0%.
As for `O=C(Nc1cccc(Oc2ccccc2)c1)c1ccc(N2CCCC2)c(C(F)(F)F)c1`, the Ki in data set [3] was found to be 82 nM.
Still for that read-out and setting: then `COc1cccc(NC(=O)c2ccc(N3CCN(C)CC3)c([N+](=O)[O-])c2)c1`, with 164 nM.
With `COc1cccc(NC(=O)c2ccc(Nc3ccccc3)c([N+](=O)[O-])c2)c1`, the IC50 in data set [1] came to 175 nM. The Activity in data set [2] stood at 0%.
Regarding `COc1cccc(NC(=O)c2ccc(NCc3ccccc3)c([N+](=O)[O-])c2)c1`, in data set [1], the IC50 was 14 nM. The Activity in data set [2] amounted to 3%.
Regarding `COc1cccc(NC(=O)c2ccc(N3CCCC3)c([N+](=O)[O-])c2)c1`, in [1], the IC50 turned out to be 17 nM. In data set [2], the Activity came to 0%.
With `COc1cccc(NC(=O)c2ccc(F)c(S(=O)(=O)N3CCCCC3)c2)c1`, affinity in [3] was put at a Ki of 694 nM.
On the same count and under the same terms, the figure for `COc1cccc(NC(=O)c2ccc(Cl)c(Cl)c2)c1` is 25 nM.
`COc1cccc(NC(=O)c2ccc(N3CCOCC3)c([N+](=O)[O-])c2)c1`: the IC50 in data set [1] was 79 nM. In data set [2], the Activity came out at 0%. In data set [3], the Ki was found to be 103 nM. For the same compound, in data set [9], the clearance turned out to be 18 µL/min/mg. For the same compound, the logD in [10] was 2.7.
